Laboratory results: ChEMBL document CHEMBL1155840, “Sesquiterpenes from Celastrus vulcanicola as photosynthetic inhibitors” (J Nat Prod, 2008)
Activity calls are given as the source filed them. No cut-off for these calls is given here.

Columns and labels:
Spinacia oleracea [1] = assay: Effect on uncoupled photosystem 2 in spinach chloroplast assessed as inhibition of electron transport rate of water to sodium silicomolybdate at 200 uM relative to control; set-up: scale not given: the % may be the effect or the level left
Method in brief: (§1)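 PSII water→silicomolybdate measured in the uncoupled electron flow mixture without MV, plus 200 μM SiMo and 10 μM DCMU. Run at 20 °C with a chloroplast-only blank. Activity given as % of control; average of three replicates.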

[2] = (§2) Inhibition of photosynthetic phosphorylation from water to methyl viologen in spinach leaves chloroplast; type: functional, Spinacia oleracea; conditions: read-out: I50
Method in brief: (§3)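 Isolated spinach chloroplasts (20 μg Chl/mL) osmotically ruptured in 100 mM sorbitol, 10 mM KCl, 5 mM MgCl₂, 0.001 M Na⁺-tricine, with 1 mM ADP, 3 mM Pi and 0.05 mM MV. ATP formed was calculated from light-driven alkalization, back-titrated with HCl. I50 read from concentration-response plots; average of three replicates.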

Spinacia oleracea [3] = assay: Effect on ATP synthesis in spinach leaves chloroplast assessed as blockade of basal electron transport at 50 uM; type: functional
Method in brief: (§4)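 Spinach chloroplasts at 20 μg chlorophyll/mL, illuminated 1 min in basal electron transport medium (3 mL) with 0.05 mM MV as electron acceptor. Run at 20 °C with a chloroplast-only blank. Rates are in μequiv e⁻ h⁻¹ mg⁻¹ Chl; 100% is the control activity.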

Spinacia oleracea [4] = assay: Effect on ATP synthesis in spinach leaves chloroplast assessed as blockade of phosphorylating electron transport at 50 uM; type: functional
Method in brief: (§5)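 Photophosphorylating noncyclic electron transport run as the basal assay (chloroplasts 20 μg Chl/mL, 1 min light, MV acceptor) with 1 mM ADP and 3 mM Pi added. Temperature 20 °C with a chloroplast-only blank. Activity expressed as % of control.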

Spinacia oleracea [5] = assay: Effect on ATP synthesis in spinach leaves chloroplast assessed as blockade of basal electron transport at 300 uM; type: functional; method in brief: as §4
Spinacia oleracea [6] = assay: Effect on ATP synthesis in spinach leaves chloroplast assessed as blockade of phosphorylating electron transport at 300 uM; type: functional; method in brief: as §5
Spinacia oleracea [7] = assay: Effect on ATP synthesis in spinach leaves chloroplast assessed as blockade of uncoupled electron transport at 50 uM; type: functional
Method in brief: (§6)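 Uncoupled electron transport measured in basal medium with 6 mM NH₄Cl as uncoupler. Actinic light came from a projector lamp through a 5 cm 1% CuSO₄ filter for 2 min. Chloroplasts at 20 μg Chl/mL, 20 °C, blank with chloroplasts alone. Activity given as % of control.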

Spinacia oleracea [8] = assay: Effect on ATP synthesis in spinach leaves chloroplast assessed as blockade of uncoupled electron transport at 300 uM; type: functional; method in brief: as §6
Spinacia oleracea [9] = assay: Effect on uncoupled photosystem 1 in spinach chloroplast assessed as inhibition of electron transport rate of 2,6-dichlorophenol indophenol to methyl viologen at 200 uM relative to control; set-up: scale not given: the % may be the effect or the level left
Method in brief: (§7)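 Uncoupled PSI flow measured polarographically in 3 mL basal uncoupled medium. Donor was 100 μM DCPIP reduced by 300 μM sodium ascorbate, with 10 μM DCMU to block PSII, 6 mM NH₄Cl and 0.05 mM MV as acceptor. Run at 20 °C; % of control; average of three replicates.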

Spinacia oleracea [10] = assay: Effect on uncoupled photosystem 1 in spinach chloroplast assessed as inhibition of electron transport rate of 2,6-dichlorophenol indophenol to methyl viologen at 300 uM relative to control; set-up: scale not given: the % may be the effect or the level left; method in brief: as §7
Spinacia oleracea [11] = assay: Inhibition of H+ATPase activity in spinach thylakoid membranes at 300 uM; type: cell membranes
Method in brief: (§8)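 Thylakoid membrane-bound Mg²⁺-ATPase measured during ATP hydrolysis. Released inorganic phosphate determined colorimetrically.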

Spinacia oleracea [12] = assay: Inhibition of light activated thylakoid membrane bound Mg+ATPase activity in spinach leaves at 100 uM relative to control; conditions: values are per cent of control; method in brief: as §8
Spinacia oleracea [13] = assay: Inhibition of light activated thylakoid membrane bound Mg+ATPase activity in spinach leaves at 200 uM relative to control; conditions: values are per cent of control; method in brief: as §8
Spinacia oleracea [14] = assay: Effect on photosystem 2 interaction site in spinach thylakoid membrane assessed as chlorophil-a fluorescence parameter at 150 uM; type: cell membranes
Method in brief: (§9)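 Freshly lysed spinach chloroplasts (20 μg Chl mL⁻¹) in the basal noncyclic electron transport medium were incubated with the compound for 5 min in the dark at room temperature. Rapid polyphasic Chl a fluorescence of PSII was then recorded at room temperature using a 2 s saturating pulse (2500 μmol […] s⁻¹, 650 nm LEDs). F0, Fm, Fv/Fm and area were read.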

Spinacia oleracea [15] = assay: Effect on photosystem 2 interaction site in spinach thylakoid membrane assessed as chlorophil-a fluorescence parameter at 300 uM; type: cell membranes; method in brief: as §9
Spinacia oleracea [16] = assay: Effect on photosystem 2 interaction site in spinach thylakoid membrane assessed as chlorophil-a fluorescence parameter at 600 uM; type: cell membranes; method in brief: as §9
Spinacia oleracea [17] = assay: Effect on uncoupled photosystem 2 in spinach chloroplast assessed as inhibition of electron transport rate of water to 2,6-dicholorophenol indophenol at 50 uM relative to control; set-up: scale not given: the % may be the effect or the level left
Method in brief: (§10)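 Uncoupled PSII water→DCPIP followed as DCPIP-supported O₂ evolution, measured polarographically. Basal medium used 300 μM K₃[Fe(CN)₆] in place of MV, with 1 μM DBMIB, 50 μM DCPIP and 6 mM NH₄Cl. Run at 20 °C; % of control; average of three replicates.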

Spinacia oleracea [18] = assay: Effect on uncoupled photosystem 2 in spinach chloroplast assessed as inhibition of electron transport rate of water to 2,6-dicholorophenol indophenol at 100 uM relative to control; set-up: scale not given: the % may be the effect or the level left; method in brief: as §10
Spinacia oleracea [19] = assay: Effect on uncoupled photosystem 2 in spinach chloroplast assessed as inhibition of electron transport rate of water to 2,6-dicholorophenol indophenol at 200 uM relative to control; set-up: scale not given: the % may be the effect or the level left; method in brief: as §10
Spinacia oleracea [20] = assay: Effect on uncoupled photosystem 2 in spinach chloroplast assessed as inhibition of electron transport rate of water to 2,6-dicholorophenol indophenol at 300 uM relative to control; set-up: scale not given: the % may be the effect or the level left; method in brief: as §10
Spinacia oleracea [21] = assay: Effect on uncoupled photosystem 2 in spinach chloroplast assessed as inhibition of electron transport rate of water to sodium silicomolybdate at 50 uM relative to control; set-up: scale not given: the % may be the effect or the level left; method in brief: as §1
Spinacia oleracea [22] = assay: Effect on uncoupled photosystem 2 in spinach chloroplast assessed as inhibition of electron transport rate of water to sodium silicomolybdate at 100 uM relative to control; set-up: scale not given: the % may be the effect or the level left; method in brief: as §1
Spinacia oleracea [23] = assay: Effect on uncoupled photosystem 2 in spinach chloroplast assessed as inhibition of electron transport rate of water to sodium silicomolybdate at 300 uM relative to control; set-up: scale not given: the % may be the effect or the level left; method in brief: as §1
Spinacia oleracea [24] = assay: Effect on uncoupled photosystem 1 in spinach chloroplast assessed as inhibition of electron transport rate of tetramethyl-p-benzohydroquinone to methyl viologen at 50 uM relative to control; set-up: scale not given: the % may be the effect or the level left
Method in brief: (§11)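 Uncoupled PSI flow TMQH₂→MV monitored polarographically at 20 °C in 3 mL basal electron medium. Additions were 100 μM TMQH₂/300 μM ascorbate, 10 μM DCMU and 6 mM NH₄Cl. Blank with chloroplasts alone; values as % of control; average of three replicates.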

Spinacia oleracea [25] = assay: Effect on uncoupled photosystem 1 in spinach chloroplast assessed as inhibition of electron transport rate of tetramethyl-p-benzohydroquinone to methyl viologen at 100 uM relative to control; set-up: scale not given: the % may be the effect or the level left; method in brief: as §11
Spinacia oleracea [26] = assay: Effect on uncoupled photosystem 1 in spinach chloroplast assessed as inhibition of electron transport rate of tetramethyl-p-benzohydroquinone to methyl viologen at 200 uM relative to control; set-up: scale not given: the % may be the effect or the level left; method in brief: as §11
Spinacia oleracea [27] = assay: Effect on uncoupled photosystem 1 in spinach chloroplast assessed as inhibition of electron transport rate of tetramethyl-p-benzohydroquinone to methyl viologen at 300 uM relative to control; set-up: scale not given: the % may be the effect or the level left; method in brief: as §11
Spinacia oleracea [28] = assay: Effect on uncoupled photosystem 1 in spinach chloroplast assessed as inhibition of electron transport rate of 2,6-dichlorophenol indophenol to methyl viologen at 50 uM relative to control; set-up: scale not given: the % may be the effect or the level left; method in brief: as §7
Spinacia oleracea [29] = assay: Effect on uncoupled photosystem 1 in spinach chloroplast assessed as inhibition of electron transport rate of 2,6-dichlorophenol indophenol to methyl viologen at 100 uM relative to control; set-up: scale not given: the % may be the effect or the level left; method in brief: as §7
Spinacia oleracea [30] = assay: Residual light activated thylakoid membrane bound Mg+ATPase activity in spinach leaves at 300 uM relative to control
Spinacia oleracea [31] = assay: as §2; type: functional; method in brief: as §3
Spinacia oleracea [32] = assay: Effect on photosystem 2 interaction site in spinach thylakoid membrane assessed as chlorophil-a fluorescence parameter at 10 uM; type: cell membranes

## CC(=O)O[C@H]1CC[C@](C)(O)[C@]23OC(C)(C)[C@H]([C@H](OC(=O)/C=C/c4ccccc4)[C@H](OC(=O)c4ccccc4)[C@]12C)[C@H]3O
Spinacia oleracea [1]
  Activity: 21%
[2]
  IC50: 25 µM
Spinacia oleracea [3]
  inhibition: 83%
Spinacia oleracea [4]
  inhibition: 79%
Spinacia oleracea [5]
  inhibition: 32%
Spinacia oleracea [6]
  inhibition: 68%
Spinacia oleracea [7]
  inhibition: 26%
Spinacia oleracea [8]
  inhibition: 52%
Spinacia oleracea [9]
  Activity: 100%
Spinacia oleracea [10]
  Activity: 100%
Spinacia oleracea [11]
  inhibition: 13%
Spinacia oleracea [12]
  residual activity: 91%
Spinacia oleracea [13]
  residual activity: 89%
Spinacia oleracea [14]
  Flu intensity: 1220
Spinacia oleracea [15]
  Flu intensity: 1260
Spinacia oleracea [16]
  Flu intensity: 875
Spinacia oleracea [17]
  Activity: 93%
Spinacia oleracea [18]
  Activity: 80%
Spinacia oleracea [19]
  Activity: 71%
Spinacia oleracea [20]
  Activity: 64%
Spinacia oleracea [21]
  Activity: 32%
Spinacia oleracea [22]
  Activity: 32%
Spinacia oleracea [23]
  Activity: 11%
Spinacia oleracea [24]
  Activity: 115%
Spinacia oleracea [25]
  Activity: 129%
Spinacia oleracea [26]
  Activity: 120%
Spinacia oleracea [27]
  Activity: 131%
Spinacia oleracea [28]
  Activity: 106%
Spinacia oleracea [29]
  Activity: 100%
Spinacia oleracea [30]
  residual activity: 87%

## CC(=O)O[C@H]1CC[C@@H](C)[C@]23OC(C)(C)[C@H]([C@H](OC(=O)/C=C/c4ccccc4)[C@H](OC(=O)c4ccccc4)[C@]12C)[C@H]3O
[2]
  IC50: 44 µM

## CC(=O)O[C@H]1CC[C@](C)(O)[C@]23OC(C)(C)[C@H]([C@H](OC(=O)/C=C/c4ccccc4)[C@H](OC(=O)c4ccccc4)[C@]12C)[C@H]3OC(C)=O
Spinacia oleracea [31]
  Activity: inactive

## CN(C)C(=O)Nc1ccc(Cl)c(Cl)c1
Spinacia oleracea [32]
  Flu intensity: 1200
